This note sets out measurements from ChEMBL document CHEMBL3425456, “Boronic acid-containing CXCR1/2 antagonists: Optimization of metabolic stability, in vivo evaluation, and a proposed receptor binding model” (Bioorg Med Chem Lett, 2015).

pIC50: −log10 of the molar value. Active and inactive are the calls of the source. No cut-off for these calls is given here. Where only a bound is given, the exact number is not on record here.

Series [1] has as its target T1, Interleukin-8 receptors, CXCR1/CXCR2 (Homo sapiens, UniProt P25025+P25024).
T1 sequence (P25025 whole entry): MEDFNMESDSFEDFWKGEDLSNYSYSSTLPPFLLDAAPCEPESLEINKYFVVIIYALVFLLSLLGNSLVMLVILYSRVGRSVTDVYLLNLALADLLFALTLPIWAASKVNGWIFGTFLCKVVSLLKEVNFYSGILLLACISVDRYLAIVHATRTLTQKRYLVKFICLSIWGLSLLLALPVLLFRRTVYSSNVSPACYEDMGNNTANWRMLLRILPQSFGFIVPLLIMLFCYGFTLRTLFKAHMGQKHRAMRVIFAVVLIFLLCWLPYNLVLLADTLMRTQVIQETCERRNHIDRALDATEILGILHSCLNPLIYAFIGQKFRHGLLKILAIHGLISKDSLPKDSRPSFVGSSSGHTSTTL
T1 sequence (P25024 whole entry): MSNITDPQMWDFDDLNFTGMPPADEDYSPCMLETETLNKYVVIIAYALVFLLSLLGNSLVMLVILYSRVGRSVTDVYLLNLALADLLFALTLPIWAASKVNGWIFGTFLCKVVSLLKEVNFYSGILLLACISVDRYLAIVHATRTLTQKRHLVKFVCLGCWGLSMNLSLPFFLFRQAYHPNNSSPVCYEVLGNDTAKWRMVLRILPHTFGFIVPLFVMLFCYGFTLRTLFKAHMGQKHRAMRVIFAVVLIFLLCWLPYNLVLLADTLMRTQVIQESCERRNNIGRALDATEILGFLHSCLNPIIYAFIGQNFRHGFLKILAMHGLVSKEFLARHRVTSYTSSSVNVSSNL
The series is described as follows: Antagonist activity at CXCR1/CXCR2 in human PMN cells assessed as inhibition of GROalpha-mediated intracellular calcium release. Type of series: functional, cell-based. In general terms: Calcium flux is commonly read through the fluorescence of an indicator in the cells.

Series [2] is described as follows: Metabolic stability in monkey liver microsomes assessed as compound remaining at 1 uM after 60 mins by LC-MS analysis. In kind it is ADME, Macaca mulatta. To be noted: rhesus monkey, 1 h. An outline of the steps: (§1)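 Compound at 1 µM was incubated with rat or monkey liver microsomes for 60 min at 37°C. Samples taken at 0 and 60 min were analysed by LC-MS for % parent remaining.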

Series [3] deals with Rattus norvegicus. The series is described as follows: AUC in rat at 1 mg/kg, po by LC-MS/MS analysis. In kind it is ADME, organism-based, Plasma. Details: dose 1 mg/kg, route oral. To be noted: in vivo, BLD = below limit of detection. An outline of the steps:
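Rats were dosed at 1 mg/kg by oral gavage. Plasma levels were measured by LC-MS/MS against a concurrently run calibration curve of compound spiked into rat plasma.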

The test system of series [4] is Rattus norvegicus. The series is described as follows: AUC in rat at 1 mg/kg, iv by LC-MS/MS analysis. Type of series: ADME, organism-based, Plasma. Details: dose 1 mg/kg, route intravenous. To be noted: in vivo. In short, it runs like this: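 Rats were dosed intravenously at 1 mg/kg. Plasma levels were measured by LC-MS/MS against a calibration curve of compound spiked into rat plasma and run alongside the samples. AUC was taken from the plasma concentration vs. time curve.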

The target of series [5] is T2, C-X-C chemokine receptor type 1 (Homo sapiens, UniProt P25024).
T2 sequence (P25024 whole entry): T1 sequence (P25024 whole entry)
Put plainly: Inhibition of CXCR1 (unknown origin) transfected with RBL cells. Type of series: cell-based.

The test system of the next series is Liver microsome. Put plainly: Metabolic stability in rat liver microsomes assessed as compound remaining at 1 uM after 60 mins by LC-MS analysis. In kind it is ADME. The settings on record: 1 h. An outline of the steps: as §1
In series [6] the target is T3, C-X-C chemokine receptor type 2 (Homo sapiens, UniProt P25025).
T3 sequence (P25025 whole entry): T1 sequence (P25025 whole entry)
Put plainly: Inhibition of CXCR2 (unknown origin) transfected with RBL cells. In kind it is cell-based. In short, it runs like this:
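RBL cells stably transfected with CXCR2 were used to measure antagonist activity at the receptor.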

The target of series [7] is T3, C-X-C chemokine receptor type 2. The series is described as follows: Inhibition of CXCR2 (unknown origin) expressed in PathHunter celline by beta-arrestin assay.
In series [8] the test system is Rattus norvegicus. The series is described as follows: Inhibition of neutrophil influx in ozone Sprague-Dawley rat model of pulmonary inflammation assessed as decrease in PMN influx into lungs at 1 mg/kg, iv after 24 hrs. In kind it is functional, organism-based. Details: dose 1 mg/kg. An outline of the steps: (§2)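 Sprague-Dawley rats, n = 4 per group, were dosed iv at 1 mg/kg (or vehicle) at t = 0, 5 and 9 h. They were exposed to air or 1 ppm ozone for 4 h and sacrificed at 24 h for bronchoalveolar lavage. BALF cells were Wright-Giemsa stained and counted (PMNs, macrophages). BALF protein was measured by Bradford assay as lung leakage.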

Series [9] deals with Rattus norvegicus. Put plainly: Inhibition of lung leakage in ozone Sprague-Dawley rat model of pulmonary inflammation at 1 mg/kg, iv after 24 hrs. Type of series: functional, organism-based. Details: dose 1 mg/kg. In short, it runs like this: as §2
Series [10] concerns Rattus norvegicus. The series is described as follows: Inhibition of macrophage influx in ozone Sprague-Dawley rat model of pulmonary inflammation at 1 mg/kg, iv after 24 hrs. In kind it is functional, organism-based. Details: dose 1 mg/kg. In short, it runs like this: as §2

`O=C(Nc1ccc(F)cc1)c1ccc(SCCc2ccccc2B(O)O)nc1`: in [1], the IC50 (in general, the concentration that inhibits the measured activity by half) turned out to be 0.387 µM.
For `O=C(Nc1ccc(F)cc1)c1ccc(SCc2ccc(B(O)O)cc2)nc1`, in series [1], the IC50 came to 0.09 µM.
Still for that read-out and setting: then `COc1ccc(B(O)O)c(CSc2ccc(C(=O)Nc3ccc(F)cc3)cn2)c1`, with 0.08 µM; and `O=C(Nc1ccc(F)cc1)c1ccc(SCc2cccc(B(O)O)c2)nc1`, with 1.22 µM.
With `O=C(Nc1ccc(F)cc1)c1ccc(SCCCCB(O)O)nc1`, in series [1], the IC50 is 0.689 µM.
As for `O=C(Nc1ccc(F)cc1)c1ccc(SCc2ccccc2B(O)O)nc1`, the Stability in [2] came out at 25%; in the series with Liver microsome, 37%. In addition, the figures for the AUC entry in the series on Rattus norvegicus [3] and in the series on Rattus norvegicus [4] were “BLD” and 0.39 µM·h, respectively. Further, the pIC50 – broadly, −log10 of the IC50, conventionally taken in molar units – in [5] was 6.04; in series [6], 6.45; in series [7], 6.14. The IC50 in [1] is 0.038 µM.
Regarding `O=C(Nc1ccc(F)cc1)c1ccc(SCc2cc3c(cc2B(O)O)OCO3)nc1`, the IC50 in [1] is above 10 µM.
On the same count and under the same terms, under `O=C(Nc1ccc(F)cc1)c1ccc(SCc2cc(F)ccc2B(O)O)nc1` stands 0.052 µM.
`O=C(Nc1ccc(F)cc1)c1ccc(SCc2cc(OC(F)(F)F)ccc2B(O)O)nc1`: the figures for the Stability (in series [2]; in the series with Liver microsome) were 95% and 92%, respectively. Further, the AUC (commonly concentration integrated over time) in the series on Rattus norvegicus [3] is “BLD”; with Rattus norvegicus [4] it was 5.4 µM·h. Also, the inhibition entry with Rattus norvegicus [8], with Rattus norvegicus [9] and in the series with Rattus norvegicus [10] was “Active” throughout.
With `COc1cc(CSc2ccc(C(=O)Nc3ccc(F)cc3)cn2)c(B(O)O)cc1OC`, the IC50 in series [1] is above 10 µM.
